Cytotoxicity data for 96 compounds are collected here from ChEMBL document CHEMBL4513216, “Probing the Open Global Health Chemical Diversity Library for Multistage-Active Starting Points for Next-Generation Antimalarials” (ACS Infect Dis, 2020).

The data set can be described thus: Toxicity liver stage against HepG2, at 10uM. The data set is classed as cell-based. Details: test concentration 10 uM, cell line HepG2-A16-CD81EGFP. The conditions noted are these: human, HepG2-A16-CD81EGFP cells; read-out: INHIBITION
The essentials:
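Uninfected HepG2-A16-CD81EGFP cells, 3 × 10^3 per well, 1536-well, plated on prespotted compound at 10 μM final, parasite-free screening media added to match infected plates; puromycin 10 μM positive, DMSO 0.5% negative; run in parallel with 48 h PbLuc assay at 37 °C, 5% CO2; viability by CellTiter-Glo luminescence, normalized to controls.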
For the compound `Cc1ccc(S(=O)(=O)Cc2noc([C@@H]3C[C@@H](O)CN3)n2)cc1`, the cytotoxicity at 10 µM is -5.78%.

With `Cn1ccnc1CN1C[C@H]2CN(S(C)(=O)=O)CCN2C1=O`, the cytotoxicity at 10 µM is -6.04%.

For the compound `CC1CCN(c2ncc(C#N)c(N)n2)CC1`, the cytotoxicity at 10 µM worked out at 15.5%. Take `CCN1CC(COc2ccc(OC)cc2)Oc2ccncc2S1(=O)=O` (stereo unspecified): the cytotoxicity at 10 µM was -7.6%. To `O=C1c2cccnc2OC(CN2CCOCC2)CN1C1CCC1` (stereo unspecified) belongs -4.18%; to `Nc1nc2c(c(NC(=O)Nc3ccc(Cl)c(Cl)c3)n1)CCCC2`, -6.92%; to `CN(C)S(=O)(=O)N1CC(c2nc(-c3ccsc3)no2)C1`, -6.6%. `CN(C)C1COC2(CCN(C(=O)c3cccnc3)CC2)C1` (stereo unspecified): the cytotoxicity at 10 µM was 3.53%. To `CN1C(Cn2cccn2)C[C@@H]2CN(Cc3cnn(C)c3)CC[C@@H]21` (stereo partly specified) belongs 3.16%; to `COCCN1CCn2cc(CNC(=O)C3CCC3)nc2C1`, 3.68%. On to `COC[C@@]12CCO[C@@H]1CCN(C(=O)Cc1ccccc1C)C2`, for which the cytotoxicity at 10 µM came to 2.05%. With `CCS(=O)(=O)N1CC[C@H]2[C@H]1CC(=O)N2Cc1csc(C)n1` the figure was -133%. Turning to `COCC1COCCC12CCN(C(=O)COc1ccccc1)CC2` (stereo unspecified), the cytotoxicity at 10 µM is -1.69%. With `Cc1noc([C@@H]2CC[C@@H]3[C@@H](CCN3S(C)(=O)=O)O2)n1` the figure was -2.16%. With `COc1ncccc1C(=O)N1CC[C@H]2C[C@H](c3noc(C)n3)O[C@@H]2C1`, the cytotoxicity at 10 µM came out at 5.31%.

On to `O=C(CCn1ccc2ccc(Cl)cc21)NCc1ccc(C(=O)O)cc1`, for which the cytotoxicity at 10 µM was -0.411%.

Take `CCCc1nnsc1C(=O)NCC1CCN(c2ccccn2)CC1`: the cytotoxicity at 10 µM is -16.7%. With `O=S(=O)(NCC1CCN(c2cnccn2)CC1)c1c(F)cccc1F`, the cytotoxicity at 10 µM came out at 10.4%.

Regarding `COCc1c(C(=O)O)nnn1Cc1cccc(C(F)(F)F)c1`, the cytotoxicity at 10 µM was 2.17%. To `CS(=O)(=O)NC(c1ccccc1)c1ccc2c(c1)CCCO2` (stereo unspecified) belongs 0.682%; to `COC(=O)c1cccc(C(=O)N(C)Cc2cccc(F)c2)c1`, 5.75%; to `CCc1cc(=O)[nH]c(-c2ccc(NC(C)COC)nc2)n1` (stereo unspecified), -146%. Regarding `O=c1[nH]c(C2CCOC2)nc2ccc(Cl)cc12` (stereo unspecified), the cytotoxicity at 10 µM was -12%. With `CC(NC(=O)CNc1cc2c(cc1Cl)OCCO2)c1ccco1` (stereo unspecified) the figure was -1.31%; with `Cc1nc2n(n1)CC(NCc1ccccc1OCC(=O)N(C)C)CC2` (stereo unspecified), 7.61%. As for `CCOCCN1CCN(CCC(=O)N2CCCCC2)CC1C` (stereo unspecified), the cytotoxicity at 10 µM was -5.99%. To `COc1cc(CSc2nnc(C)n2CC(N)=O)ccc1SC` belongs -7.91%; to `COc1c(CNCc2ccccc2Cn2cccn2)c(C)nn1C`, 9.79%. To `CC(Nc1cccc2c1OCCO2)C(=O)Nc1ccc(Cl)cc1` (stereo unspecified) belongs 2.84%; to `CNS(=O)(=O)c1cccc(C(C)NCc2ccccc2OC)c1` (stereo unspecified), -2.59%.

Take `Cc1nc(C)c(CNCc2nnc3n2CCCC3C(F)(F)F)s1` (stereo unspecified): the cytotoxicity at 10 µM came to 3.28%. For `Cc1cncc(NCC(O)c2ccco2)n1` (stereo unspecified), the cytotoxicity at 10 µM came out at 5.58%. With `O=C(NCc1ccccc1CN1CCCC1)Nc1cccnc1` the figure was 6.75%; with `CC(C)(C)C(=O)NCCC(=O)NC(C)(C)c1ccc2c(c1)OCO2`, -1.26%; with `CSCC(=O)Nc1cccc(Oc2ccccn2)c1`, -6.1%. With `CNC(=O)CCNC(=O)c1ccccc1N1CCOCC1` the figure was 2.29%; with `COc1cccc2[nH]cc(CCNC(=O)N3CCOCC3C3CC3)c12` (stereo unspecified), 12.1%; with `Cc1nc(C)n(C2CCCN(C(=O)CCn3ccnn3)C2)n1` (stereo unspecified), -0.649%. Take `COc1c(Br)cccc1CCNC(=O)c1csnn1`: the cytotoxicity at 10 µM was -2.5%. With `CC(Nc1ccn(Cc2ccccn2)n1)C(=O)NC(C)(C)C` (stereo unspecified) the figure was -2.08%; with `COc1ccc(C(NCc2cccc(C#N)c2)C(C)C)cc1` (stereo unspecified), 17%. With `Cc1ccc(N2CCCC(N3CCC4(CC3)OCCO4)C2=O)cc1` (stereo unspecified) the figure was 6.7%; with `Cc1cc(-c2nnn(CCC(N)=O)n2)ccc1F`, -8.71%; with `O=C(CN1CCCC1Cn1cncn1)Nc1cccnc1` (stereo unspecified), -14.6%.

Turning to `Cc1cccc(CNCc2c(C)nn(C)c2N2CCOCC2)n1`, the cytotoxicity at 10 µM was -10.9%. Take `CCc1ccc(C(=O)Nc2ccc(CC3CC(=O)NC3=O)cc2)cc1` (stereo unspecified): the cytotoxicity at 10 µM was -13.5%. With `Cc1cnn(CC2CN(CCc3ccncc3)CCO2)c1` (stereo unspecified), the cytotoxicity at 10 µM was -13.6%. With `Cc1cc(C)cc(CN2CCN(C(=O)COCC3CCCO3)CC2=O)c1` (stereo unspecified) the figure was 4.07%; with `CCCOCC(=O)N1CCC2(CC1)c1nc[nH]c1CCN2S(C)(=O)=O`, 3.22%. For the compound `Cn1ccnc1CN1CCC(c2ccnc(-c3cccc(O)c3)c2)C1` (stereo unspecified), the cytotoxicity at 10 µM stood at 6.52%. On to `CCn1nc(CC(C)C)cc1C(=O)N1CCN([C@H]2CCCC[C@@H]2O)CC1`, for which the cytotoxicity at 10 µM was -6.98%. To `Cc1nc(N2CCN(C)CC2)ncc1C(=O)N1CC[C@](C)(O)[C@H](C)C1` belongs 1.88%. Turning to `Cc1cc(C2CCC2)nc(N2CC(n3cccn3)C2)n1`, the cytotoxicity at 10 µM is -3.59%. For `CC(C)NS(=O)(=O)c1cc(C(=O)O)cc(-c2ccc3c(c2)OCO3)c1`, the cytotoxicity at 10 µM is 0.873%. For the compound `Cc1cc(C(=O)N2CCc3ncnc(N4CCSCC4)c3CC2)[nH]n1`, the cytotoxicity at 10 µM was -6.98%. As for `Nc1nnc(CCNc2ncnc3c2CCN(C(=O)C2CC2)C3)s1`, the cytotoxicity at 10 µM was -7%. For the compound `CCc1nnc(N2CCN(c3ccccc3)C(=O)C2)o1`, the cytotoxicity at 10 µM is -8.74%.

As for `COc1ccc(OCc2cc(C(=O)N3CCOCC3)n[nH]2)c(Cl)c1`, the cytotoxicity at 10 µM was -3.66%. `Cc1cc(C)cc(CCC(=O)N(C)CCc2cn[nH]c2)c1`: the cytotoxicity at 10 µM was 3.04%. With `O=C1OCCN1Cc1cc(C(F)(F)F)ccc1F` the figure was -5.52%. To `CCOC(=O)N1CCCn2nc(C(=O)NCCN(C)C)cc2C1` belongs 3.13%. To `Cc1cccnc1CN1CCC(c2nnc(Cn3cccn3)n2C)CC1` belongs -11.5%; to `CC(C)N(C)S(=O)(=O)N(C)Cc1ccc2c(c1)OCCO2`, -2.84%. For the compound `CN1CCOC(CNCc2ccccc2OCc2ccccn2)C1` (stereo unspecified), the cytotoxicity at 10 µM is -9.39%. As for `COc1cc(CNCc2ccc(-n3nc(C)cc3C)nc2)cc(OC)c1`, the cytotoxicity at 10 µM is -8.57%. To `CN(Cc1nnc(C2CC2)o1)C1CCCN(c2cccnn2)C1` (stereo unspecified) belongs -10.7%; to `CC(C)(C)c1cc(NC(=O)CN2CCc3cncnc3C2)on1`, -8.78%; to `COc1cccc(S(=O)(=O)NC(=O)CCC2CCCO2)c1` (stereo unspecified), -14.7%. In the case of `COc1ccc(COCC(=O)N2CCCC(n3cncn3)C2)cc1` (stereo unspecified), the cytotoxicity at 10 µM was -11.1%. With `Cc1cnn(CC2CN(Cc3nc(-c4ccco4)no3)CCO2)c1` (stereo unspecified) the figure was -20.3%; with `CN(Cc1cn(-c2ccccc2)nn1)C1CCCN(c2cccnn2)C1` (stereo unspecified), -20.5%. On to `c1ccc(-n2ccc(CN3CCCCC3Cn3cncn3)n2)cc1` (stereo unspecified), for which the cytotoxicity at 10 µM was -7.85%.

As for `CSc1ccc(C)c(C(=O)N2CCCC(n3cncn3)C2)c1` (stereo unspecified), the cytotoxicity at 10 µM is -13.1%.

Turning to `Cc1cnn(CC2CCCN2Cc2nccn2CC(F)(F)F)c1` (stereo unspecified), the cytotoxicity at 10 µM is -8.5%.

As to `CCN1CCN(C2CCN(Cc3nnc(C(C)C)o3)CC2)C1=O`, the cytotoxicity at 10 µM is -0.677%. In the case of `CC(C)COC(C)C(=O)NCc1ccccc1` (stereo unspecified), the cytotoxicity at 10 µM is 4.79%. For the compound `Fc1ccc(-c2nnc(CN3CCOC(Cn4cncn4)C3)o2)cc1` (stereo unspecified), the cytotoxicity at 10 µM is -5.97%. As to `CCOc1c(Cl)cccc1NCc1cc(C)on1`, the cytotoxicity at 10 µM amounted to 1.04%. With `Cc1cnn(C2CCCN(C(=O)c3sccc3-n3cnnn3)C2)c1` (stereo unspecified) the figure was -8.72%; with `O=C(CCc1cccnc1)N1CCCC(n2cncn2)C1` (stereo unspecified), -10.9%; with `NC(=O)CN1CCCN(C(=O)Cc2ccc3ccccc3c2)CC1`, 7.82%.

Take `CCOc1nnc(CNC2CCCN(c3ccc(C)nn3)C2)s1` (stereo unspecified): the cytotoxicity at 10 µM is -9.31%. With `CN(C)C(=O)CN1CCC2(CCCN(Cc3cccn3C)C2)C1=O` (stereo unspecified) the figure was 11.3%; with `O=C(C1CCCC1)N1CCCC2(CCN(c3cnccn3)CC2)C1`, 9.53%. Consider `CC(=O)N1[C@H](CN(C)C)C[C@@H]2CN(C(=O)c3cccn3C)CC[C@@H]21`, for which the cytotoxicity at 10 µM was 2.53%. With `CC(C)CNC(=O)[C@H]1CCS(=O)(=O)[C@@H]2CN(Cc3ccc(Cl)cc3)C[C@H]12` the figure was -13.9%; with `O=C(Cc1ccccn1)N1CCc2ncnc(N3CCCC3)c2CC1`, -2.13%. As to `Cc1nnc(N2C[C@H](Oc3ccccn3)[C@H]3OCCC[C@H]32)s1`, the cytotoxicity at 10 µM stood at 10.7%. With `Cc1cccc(CN2Cc3ncn(C)c3C(COCC(=O)N(C)C)C2)n1` (stereo unspecified) the figure was 4.56%; with `CC(C)N(C)Cc1cn2c(n1)CN(C(=O)Cc1ccsc1)CC2`, -11.1%; with `O=C(NCc1cccnc1)[C@@H]1C[C@@H]2CCN(c3ncc(F)cn3)C[C@@H]2O1`, -72.1%. To `CNC(=O)C1CCC2(CCNCC2)C1` (stereo unspecified) belongs 6.41%. In the case of `CN1C(=O)CC(c2cnn(C)c2)C12CCN(CC1CCOCC1)CC2` (stereo unspecified), the cytotoxicity at 10 µM is -3.19%.

`O=C(NCC1CC1)[C@@H]1CCO[C@@H]2CCN(Cc3ccc(F)cc3)C[C@H]21`: the cytotoxicity at 10 µM was 1.42%. With `CC(C)n1c(=O)[nH]c2cn(-c3ccc(Cl)cc3)c(=O)n21` the figure was -0.769%. For the compound `CN(C)CCN1CCC2[C@@H]1CCN2Cc1ccc2c(c1)OCO2` (stereo partly specified), the cytotoxicity at 10 µM was -4.28%.
